Experimental data reported in ChEMBL document CHEMBL1131609, “Syntheses and structure-activity relationships of novel retinoid X receptor agonists” (J Med Chem, 1998).
Activity calls are given as the source filed them. The calls are words filed in the database; no cut-off is given here.

How the values were obtained:
[1] = biological target: T1, Retinoic acid receptor gamma (Homo sapiens) (UniProt P13631); assay: Relative IC50 for human RAR-gamma receptor as IC50(compound) divided by IC50(ATRA)
T1 sequence (whole entry): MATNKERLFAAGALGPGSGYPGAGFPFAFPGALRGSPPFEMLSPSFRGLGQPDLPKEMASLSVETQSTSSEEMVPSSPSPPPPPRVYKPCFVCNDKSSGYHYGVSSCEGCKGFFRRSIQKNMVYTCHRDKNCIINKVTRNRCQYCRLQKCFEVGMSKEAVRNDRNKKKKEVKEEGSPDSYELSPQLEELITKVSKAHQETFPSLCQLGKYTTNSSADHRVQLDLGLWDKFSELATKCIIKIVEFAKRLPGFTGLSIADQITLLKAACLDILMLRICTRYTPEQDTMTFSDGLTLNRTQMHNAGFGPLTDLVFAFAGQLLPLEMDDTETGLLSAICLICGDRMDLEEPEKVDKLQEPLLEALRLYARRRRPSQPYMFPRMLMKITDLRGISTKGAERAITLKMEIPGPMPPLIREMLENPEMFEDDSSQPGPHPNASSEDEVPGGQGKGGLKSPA
Procedure, shortened: (§1)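 Competitive binding used nuclear extracts of BHK clones stably expressing human RAR-α, β or γ, selected in 250 nM methotrexate. Extracts were incubated with [³H]-ATRA (added as 10 nM solution) and unlabeled compound for 16 h at 4 °C. Free ligand was removed with charcoal/dextran, and the supernatant was counted. Nonspecific binding was taken as binding with 1000-fold excess unlabeled ligand. IC50 from logarithmic plots was divided by the IC50 of ATRA.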

[2] = biological target: T2, Retinoic acid receptor beta (Homo sapiens) (UniProt P10826); assay: Relative IC50 for human RAR-beta receptor IC50(compound) divided by IC50(ATRA); procedure, shortened: as §1
T2 sequence (whole entry): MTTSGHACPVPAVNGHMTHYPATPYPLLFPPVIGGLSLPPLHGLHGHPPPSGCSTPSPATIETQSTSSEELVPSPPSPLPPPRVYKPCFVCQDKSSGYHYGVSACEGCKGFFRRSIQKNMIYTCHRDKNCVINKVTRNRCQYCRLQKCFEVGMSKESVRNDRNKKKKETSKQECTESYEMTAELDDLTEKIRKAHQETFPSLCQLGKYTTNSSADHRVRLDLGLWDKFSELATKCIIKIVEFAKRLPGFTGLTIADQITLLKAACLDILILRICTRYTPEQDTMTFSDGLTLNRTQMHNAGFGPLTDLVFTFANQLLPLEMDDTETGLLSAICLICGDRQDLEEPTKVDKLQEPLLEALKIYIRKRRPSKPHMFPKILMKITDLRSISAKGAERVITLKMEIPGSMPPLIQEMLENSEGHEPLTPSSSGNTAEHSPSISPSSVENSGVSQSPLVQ

[3] = biological target: T3, Retinoic acid receptor alpha (Homo sapiens) (UniProt P10276); assay: Relative IC50 for human RAR-alpha receptor as IC50(compound) divided by IC50(ATRA); procedure, shortened: as §1
T3 sequence (whole entry): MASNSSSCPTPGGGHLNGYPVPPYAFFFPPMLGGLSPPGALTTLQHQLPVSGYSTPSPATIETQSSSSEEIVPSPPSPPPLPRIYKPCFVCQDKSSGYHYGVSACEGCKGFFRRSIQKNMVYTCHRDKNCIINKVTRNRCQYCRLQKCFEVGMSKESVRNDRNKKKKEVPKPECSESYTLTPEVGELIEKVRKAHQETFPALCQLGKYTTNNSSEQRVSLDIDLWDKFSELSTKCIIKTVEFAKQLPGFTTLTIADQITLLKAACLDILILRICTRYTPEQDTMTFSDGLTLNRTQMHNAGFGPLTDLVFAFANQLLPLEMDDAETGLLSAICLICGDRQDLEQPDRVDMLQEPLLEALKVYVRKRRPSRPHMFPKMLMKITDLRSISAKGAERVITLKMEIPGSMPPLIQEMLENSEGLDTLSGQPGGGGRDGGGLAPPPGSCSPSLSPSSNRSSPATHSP

[4] = biological target: T2, Retinoic acid receptor beta (Homo sapiens); assay: Percent maximal induction of human RAR-beta receptor relative to ATRA; Inactive; type: functional
[5] = biological target: T2, Retinoic acid receptor beta (Homo sapiens); assay: Relative EC30 for human RAR-beta receptor as EC30(compound) divided EC30(ATRA); Inactive
[6] = biological target: T3, Retinoic acid receptor alpha (Homo sapiens); assay: Percent maximal induction of human RAR-alpha receptor relative to ATRA; Inactive; type: functional
[7] = biological target: T1, Retinoic acid receptor gamma (Homo sapiens); assay: Relative EC30 for human RAR-gamma receptor as EC30(compound) divided by EC30(ATRA); Inactive
[8] = biological target: T1, Retinoic acid receptor gamma (Homo sapiens); assay: Percent maximal induction of human RAR-gamma receptor relative to ATRA; Inactive; type: functional
[9] = biological target: T3, Retinoic acid receptor alpha (Homo sapiens); assay: Relative EC30 for human RAR-alpha receptor as EC30(compound) divided by EC30(ATRA); Inactive
[10] = biological target: T1, Retinoic acid receptor gamma (Homo sapiens); assay: Relative EC30 for human RAR-gamma receptor as EC30(compound) divided by EC30(ATRA); inactive
[11] = biological target: T2, Retinoic acid receptor beta (Homo sapiens); assay: Relative EC30 for human RAR-beta receptor as EC30(compound) divided by EC30(ATRA)

| Relative IC50 [1] | Relative IC50 [2] | Relative IC50 [3] | Efficacy [4] | Relative EC30 [5] | Efficacy [6] | Relative EC30 [7] | Efficacy [8] | Relative EC30 [9] | Relative EC30 [10] | Relative EC30 [11] | SMILES |
| --- | --- | --- | --- | --- | --- | --- | --- | --- | --- | --- | --- |
| 187 | 432 | 372 |  |  |  |  |  |  |  |  | CC(/C=C/C=C(\C)c1ccc2c(c1)CCCN2C(C)C)=C\C(=O)O |
|  |  |  | inactive | inactive | inactive | inactive | inactive | inactive |  |  | CCCC\C(=C(F)/C=C/C(C)=C/C(=O)O)c1ccc2c(c1)CCCN2C(C)C |
|  |  |  |  |  | inactive |  | inactive | inactive | inactive |  | CCC\C(=C(F)/C=C/C(C)=C/C(=O)O)c1ccc2c(c1)CCCN2C(C)C |
|  |  |  |  |  | inactive |  | inactive |  |  | 1600 | CC\C(=C(F)/C=C/C(C)=C/C(=O)O)c1ccc2c(c1)CCCN2C(C)C |
